Data reported in ChEMBL document CHEMBL4706611, “Selective targeting of the αC and DFG-out pocket in p38 MAPK” (Eur J Med Chem, 2020).

Experiment: Metabolic stability in human liver microsomes assessed as compound remaining preincubated for 5 mins in presence of NADPH regeneration system followed by HLM addition measured after 240 mins by LC-MS analysis
Assay type: ADME, Microsome
Conditions: read-out: Stabilty
How it was run: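 Compounds were incubated with human liver microsomes and sampled at 0, 10, 20, 30, 60, 120, 180 and 240 min. Degradation and metabolite formation were followed by LC-MS, ESI(+). Run in triplicate; mean with standard deviation reported.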

remaining at 4 h | Compound
66.9% | NC(=O)[C@H](CCC1CCCCC1)NC(=O)c1ccc(CNC(=O)c2cnn(-c3ccccc3)c2N)cc1
83.5% | Nc1c(C(=O)NCc2ccc(C(=O)N[C@@H](CCC3CCCCC3)C(=O)Nc3ccc(F)cc3)cc2)cnn1-c1ccccc1
99.5% | Nc1c(C(=O)NCc2ccc(C(=O)N[C@@H](CCC3CCCCC3)C(=O)NCc3ccncc3)cc2)cnn1-c1ccccc1
64% | CCNC(=O)[C@H](CCC1CCCCC1)NC(=O)c1ccc(CNC(=O)c2cnn(-c3ccccc3)c2N)cc1
